Reference: ChEMBL document CHEMBL5058577, “EUbOPEN Chemogenomics Library 2 (Multiplex)” (2022)

Test system: U2OS
Experiment: Multiplex assay against U2OS
Type: toxicity, cell-based
Details: human
Summary of the method: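 Values for tubulin, mitochondrial-mass and membrane-permeability phenotypes are per cents of cells with healthy nuclei. These cells were identified by CellPathfinder machine-learning gating of live cells that had been stained at seeding with Hoechst33342, BioTracker Green Microtubule Cytoskeleton Dye, MitoTracker Red and Annexin V Alexa Fluor 680 and imaged on a CQ1 microscope at 37°C and 5% CO2 after compound addition. The gating first set Hoechst high-intensity objects apart from normal cells, then split normal cells into healthy, pyknosed or fragmented nuclei, and pyknosed cells into mitotic or apoptotic.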

[1] = 12 h, 1 µM, compound concentration 1 uM, replicate 1
[2] = 12 h, 1 µM, compound concentration 1 uM, replicate 2
[3] = 12 h, 10 µM, compound concentration 10 uM, replicate 1
[4] = 12 h, 10 µM, compound concentration 10 uM, replicate 2
[5] = 24 h, 1 µM, compound concentration 1 uM, replicate 1
[6] = 24 h, 1 µM, compound concentration 1 uM, replicate 2
[7] = 24 h, 10 µM, compound concentration 10 uM, replicate 1
[8] = 24 h, 10 µM, compound concentration 10 uM, replicate 2
[9] = 48 h, 1 µM, compound concentration 1 uM, replicate 1
[10] = 48 h, 1 µM, compound concentration 1 uM, replicate 2
[11] = 48 h, 10 µM, compound concentration 10 uM, replicate 1
[12] = 48 h, 10 µM, compound concentration 10 uM, replicate 2

CC(C)(C)c1ccc(S(=O)(=O)Nc2ccc(Cl)cc2C(=O)c2cc[n+]([O-])cc2)cc1 [VERCIRNON]
Population Apoptotic (%) [1]: 77% | Population Fragmented Nuclei (%) [1]: 28% | Population Healthy Nuclei (%) [1]: 61% | Population Hoechst High Intensity Objects (%) [1]: 1% | Population Membrane Permeable-Phenotype (%) [1]: 8% | Population Mitochondria Different-Phenotype (%) [1]: 5% | Population Mitotic Cells (%) [1]: 22% | Population Normal (%) [1]: 98% | Population Pyknosed Nuclei (%) [1]: 10% | Population Tubulin-Different-Phenotype (%) [1]: 4% | Total Cell Count [1]: 307 | Population Apoptotic (%) [2]: 100% | Population Fragmented Nuclei (%) [2]: 15% | Population Healthy Nuclei (%) [2]: 79% | Population Hoechst High Intensity Objects (%) [2]: 0% | Population Mitochondria Different-Phenotype (%) [2]: 4% | Population Mitotic Cells (%) [2]: 0% | Population Normal (%) [2]: 99% | Population Pyknosed Nuclei (%) [2]: 5% | Population Tubulin-Different-Phenotype (%) [2]: 3% | Total Cell Count [2]: 156 | Population Apoptotic (%) [3]: 77% | Population Fragmented Nuclei (%) [3]: 24% | Population Healthy Nuclei (%) [3]: 68% | Population Hoechst High Intensity Objects (%) [3]: 1% | Population Membrane Permeable-Phenotype (%) [3]: 3% | Population Mitochondria Different-Phenotype (%) [3]: 2% | Population Mitotic Cells (%) [3]: 22% | Population Normal (%) [3]: 98% | Population Pyknosed Nuclei (%) [3]: 6% | Population Tubulin-Different-Phenotype (%) [3]: 1% | Total Cell Count [3]: 266 | Population Apoptotic (%) [4]: 50% | Population Fragmented Nuclei (%) [4]: 21% | Population Healthy Nuclei (%) [4]: 77% | Population Hoechst High Intensity Objects (%) [4]: 0% | Population Membrane Permeable-Phenotype (%) [4]: 15% | Population Mitotic Cells (%) [4]: 50% | Population Normal (%) [4]: 99% | Population Pyknosed Nuclei (%) [4]: 1% | Population Tubulin-Different-Phenotype (%) [4]: 15% | Total Cell Count [4]: 123 | Population Apoptotic (%) [5]: 89% | Population Fragmented Nuclei (%) [5]: 25% | Population Healthy Nuclei (%) [5]: 67% | Population Hoechst High Intensity Objects (%) [5]: 1% | Population Membrane Permeable-Phenotype (%) [5]: 8% | Population Mitochondria Different-Phenotype (%) [5]: 5% | Population Mitotic Cells (%) [5]: 10% | Population Normal (%) [5]: 98% | Population Pyknosed Nuclei (%) [5]: 7% | Population Tubulin-Different-Phenotype (%) [5]: 4% | Total Cell Count [5]: 357 | Population Apoptotic (%) [6]: 92% | Population Fragmented Nuclei (%) [6]: 18% | Population Healthy Nuclei (%) [6]: 74% | Population Hoechst High Intensity Objects (%) [6]: 0% | Population Membrane Permeable-Phenotype (%) [6]: 2% | Population Mitochondria Different-Phenotype (%) [6]: 4% | Population Mitotic Cells (%) [6]: 7% | Population Normal (%) [6]: 99% | Population Tubulin-Different-Phenotype (%) [6]: 2% | Total Cell Count [6]: 183 | Population Apoptotic (%) [7]: 76% | Population Fragmented Nuclei (%) [7]: 21% | Population Healthy Nuclei (%) [7]: 72% | Population Hoechst High Intensity Objects (%) [7]: 2% | Population Membrane Permeable-Phenotype (%) [7]: 1% | Population Mitochondria Different-Phenotype (%) [7]: 1% | Population Mitotic Cells (%) [7]: 23% | Population Normal (%) [7]: 97% | Population Pyknosed Nuclei (%) [7]: 5% | Population Tubulin-Different-Phenotype (%) [7]: 1% | Total Cell Count [7]: 297 | Population Apoptotic (%) [8]: 71% | Population Fragmented Nuclei (%) [8]: 22% | Population Hoechst High Intensity Objects (%) [8]: 1% | Population Membrane Permeable-Phenotype (%) [8]: 13% | Population Mitotic Cells (%) [8]: 28% | Population Normal (%) [8]: 98% | Population Pyknosed Nuclei (%) [8]: 4% | Population Tubulin-Different-Phenotype (%) [8]: 15% | Total Cell Count [8]: 160 | Population Apoptotic (%) [9]: 82% | Population Fragmented Nuclei (%) [9]: 19% | Population Healthy Nuclei (%) [9]: 73% | Population Hoechst High Intensity Objects (%) [9]: 3% | Population Membrane Permeable-Phenotype (%) [9]: 5% | Population Mitochondria Different-Phenotype (%) [9]: 3% | Population Mitotic Cells (%) [9]: 17% | Population Normal (%) [9]: 96% | Population Pyknosed Nuclei (%) [9]: 6% | Population Tubulin-Different-Phenotype (%) [9]: 4% | Total Cell Count [9]: 515 | Population Apoptotic (%) [10]: 84% | Population Fragmented Nuclei (%) [10]: 15% | Population Healthy Nuclei (%) [10]: 75% | Population Hoechst High Intensity Objects (%) [10]: 4% | Population Membrane Permeable-Phenotype (%) [10]: 7% | Population Mitochondria Different-Phenotype (%) [10]: 2% | Population Mitotic Cells (%) [10]: 15% | Population Normal (%) [10]: 95% | Population Pyknosed Nuclei (%) [10]: 9% | Population Tubulin-Different-Phenotype (%) [10]: 2% | Total Cell Count [10]: 296 | Population Apoptotic (%) [11]: 79% | Population Fragmented Nuclei (%) [11]: 18% | Population Healthy Nuclei (%) [11]: 75% | Population Hoechst High Intensity Objects (%) [11]: 1% | Population Membrane Permeable-Phenotype (%) [11]: 2% | Population Mitochondria Different-Phenotype (%) [11]: 1% | Population Mitotic Cells (%) [11]: 20% | Population Normal (%) [11]: 98% | Population Pyknosed Nuclei (%) [11]: 5% | Population Tubulin-Different-Phenotype (%) [11]: 1% | Total Cell Count [11]: 414 | Population Apoptotic (%) [12]: 77% | Population Fragmented Nuclei (%) [12]: 26% | Population Healthy Nuclei (%) [12]: 65% | Population Hoechst High Intensity Objects (%) [12]: 2% | Population Membrane Permeable-Phenotype (%) [12]: 8% | Population Mitochondria Different-Phenotype (%) [12]: 5% | Population Mitotic Cells (%) [12]: 22% | Population Normal (%) [12]: 97% | Population Pyknosed Nuclei (%) [12]: 8% | Population Tubulin-Different-Phenotype (%) [12]: 11% | Total Cell Count [12]: 215
